The M2OR odorant receptor database
Numbering of substitutions follows the chain as printed.

Columns and labels:
Conditions in all cases: stereoisomer not certain
OR4K13 (Homo sapiens) = target: T1, OR4K13 (Homo sapiens) (UniProt Q8NH42)
T1 sequence (whole entry): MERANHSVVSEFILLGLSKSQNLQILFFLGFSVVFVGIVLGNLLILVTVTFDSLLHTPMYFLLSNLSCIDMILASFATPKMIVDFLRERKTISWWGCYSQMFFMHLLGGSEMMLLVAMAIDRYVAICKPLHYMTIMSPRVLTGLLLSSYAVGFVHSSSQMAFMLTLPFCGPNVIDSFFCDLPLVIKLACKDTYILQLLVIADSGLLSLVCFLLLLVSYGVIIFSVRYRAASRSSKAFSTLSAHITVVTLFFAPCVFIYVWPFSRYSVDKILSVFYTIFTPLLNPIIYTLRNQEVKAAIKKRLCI
How it was run: (§1)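 Whether a receptor–molecule pair is responsive (active) rests on the original authors' judgment that its measured signal was statistically different from baseline. Pairs without that judgment are non-responsive (inactive). Sources used varied assay methods, commonly transient luciferase assays in mammalian cell lines.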

OR4K14 (Homo sapiens) = target: T2, OR4K14 (Homo sapiens) (UniProt Q8NGD5)
T2 sequence (whole entry): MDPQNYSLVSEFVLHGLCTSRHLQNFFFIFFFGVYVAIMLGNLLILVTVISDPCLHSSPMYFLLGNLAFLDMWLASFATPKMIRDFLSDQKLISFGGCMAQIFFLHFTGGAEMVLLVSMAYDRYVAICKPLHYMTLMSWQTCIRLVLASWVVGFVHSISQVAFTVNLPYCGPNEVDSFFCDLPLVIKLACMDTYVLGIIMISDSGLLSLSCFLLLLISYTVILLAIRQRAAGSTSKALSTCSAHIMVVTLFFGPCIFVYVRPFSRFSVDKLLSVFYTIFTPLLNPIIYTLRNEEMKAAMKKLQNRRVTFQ
How it was run: as §1

OR4K15 (Homo sapiens) = target: T3, OR4K15 (Homo sapiens) (UniProt Q8NH41)
T3 sequence (whole entry): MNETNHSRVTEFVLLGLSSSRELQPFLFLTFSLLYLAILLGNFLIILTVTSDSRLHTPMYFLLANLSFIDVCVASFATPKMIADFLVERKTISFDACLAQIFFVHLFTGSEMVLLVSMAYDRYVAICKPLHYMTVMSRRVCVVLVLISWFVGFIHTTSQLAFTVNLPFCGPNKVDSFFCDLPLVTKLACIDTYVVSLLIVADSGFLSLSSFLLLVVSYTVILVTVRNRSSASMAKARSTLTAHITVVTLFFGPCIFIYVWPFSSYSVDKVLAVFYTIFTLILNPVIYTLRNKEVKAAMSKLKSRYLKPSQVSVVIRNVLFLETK
How it was run: as §1

OR4K17 (Homo sapiens) = target: T4, OR4K17 (Homo sapiens) (UniProt Q8NGC6)
T4 sequence (whole entry): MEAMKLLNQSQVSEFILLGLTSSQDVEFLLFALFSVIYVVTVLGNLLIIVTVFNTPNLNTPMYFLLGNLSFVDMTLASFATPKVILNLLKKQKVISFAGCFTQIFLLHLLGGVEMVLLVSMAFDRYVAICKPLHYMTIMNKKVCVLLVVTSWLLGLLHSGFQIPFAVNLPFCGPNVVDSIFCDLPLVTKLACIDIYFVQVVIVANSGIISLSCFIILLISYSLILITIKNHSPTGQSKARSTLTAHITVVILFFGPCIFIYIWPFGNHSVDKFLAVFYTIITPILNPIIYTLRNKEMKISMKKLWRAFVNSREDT
How it was run: as §1

OR4K2 (Homo sapiens) = target: T5, OR4K2 (Homo sapiens) (UniProt Q8NGD2)
T5 sequence (whole entry): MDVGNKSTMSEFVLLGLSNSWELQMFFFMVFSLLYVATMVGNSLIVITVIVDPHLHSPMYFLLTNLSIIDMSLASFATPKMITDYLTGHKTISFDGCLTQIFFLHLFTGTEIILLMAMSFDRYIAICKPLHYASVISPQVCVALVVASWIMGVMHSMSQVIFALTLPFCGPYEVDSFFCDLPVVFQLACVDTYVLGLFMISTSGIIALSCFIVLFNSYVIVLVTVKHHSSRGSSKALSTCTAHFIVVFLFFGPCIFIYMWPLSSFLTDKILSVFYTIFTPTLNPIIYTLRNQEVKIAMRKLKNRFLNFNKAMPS
How it was run: as §1

OR4K5 (Homo sapiens) = target: T6, OR4K5 (Homo sapiens) (UniProt Q8NGD3)
T6 sequence (whole entry): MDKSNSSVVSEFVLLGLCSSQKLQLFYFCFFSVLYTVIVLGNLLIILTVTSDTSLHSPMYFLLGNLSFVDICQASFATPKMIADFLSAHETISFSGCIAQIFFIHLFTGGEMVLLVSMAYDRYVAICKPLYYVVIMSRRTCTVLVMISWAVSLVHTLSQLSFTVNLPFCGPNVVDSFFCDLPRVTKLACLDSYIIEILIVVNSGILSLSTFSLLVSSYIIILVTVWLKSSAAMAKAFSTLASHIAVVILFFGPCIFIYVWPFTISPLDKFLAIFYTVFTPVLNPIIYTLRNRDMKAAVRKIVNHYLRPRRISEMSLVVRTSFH
How it was run: as §1

OR4L1 (Homo sapiens) = target: T7, OR4L1 (Homo sapiens) (UniProt Q8NH43)
T7 sequence (whole entry): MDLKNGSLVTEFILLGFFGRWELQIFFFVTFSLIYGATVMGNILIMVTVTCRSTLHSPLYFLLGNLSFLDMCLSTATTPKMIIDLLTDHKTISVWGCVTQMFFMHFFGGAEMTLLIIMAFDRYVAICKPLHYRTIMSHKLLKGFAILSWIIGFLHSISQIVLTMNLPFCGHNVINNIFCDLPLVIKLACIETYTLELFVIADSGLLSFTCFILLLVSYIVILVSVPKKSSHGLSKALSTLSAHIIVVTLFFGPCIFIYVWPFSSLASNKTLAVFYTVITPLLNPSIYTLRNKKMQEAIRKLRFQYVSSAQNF
How it was run: as §1

OR4M1 (Homo sapiens) = target: T8, OR4M1 (Homo sapiens) (UniProt Q8NGD0)
T8 sequence (whole entry): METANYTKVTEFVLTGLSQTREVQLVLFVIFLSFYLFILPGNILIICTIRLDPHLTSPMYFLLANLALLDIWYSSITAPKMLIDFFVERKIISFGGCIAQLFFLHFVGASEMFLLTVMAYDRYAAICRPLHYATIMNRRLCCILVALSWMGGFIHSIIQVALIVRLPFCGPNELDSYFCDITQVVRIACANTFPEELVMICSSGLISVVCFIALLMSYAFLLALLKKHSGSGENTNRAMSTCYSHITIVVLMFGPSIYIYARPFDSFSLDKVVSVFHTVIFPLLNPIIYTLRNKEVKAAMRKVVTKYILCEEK
How it was run: as §1

OR4M2 (Homo sapiens) = target: T9, OR4M2 (Homo sapiens) (UniProt Q8NGB6)
T9 sequence (whole entry): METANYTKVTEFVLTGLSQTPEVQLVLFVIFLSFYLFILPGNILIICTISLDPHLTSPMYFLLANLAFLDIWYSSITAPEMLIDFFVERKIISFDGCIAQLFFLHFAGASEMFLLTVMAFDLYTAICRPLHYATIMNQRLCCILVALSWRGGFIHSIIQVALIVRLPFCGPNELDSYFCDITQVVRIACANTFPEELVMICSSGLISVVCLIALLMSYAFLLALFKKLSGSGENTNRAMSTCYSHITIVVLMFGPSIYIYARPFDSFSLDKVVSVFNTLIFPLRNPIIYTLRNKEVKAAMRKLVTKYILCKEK
How it was run: as §1

OR4N2 (Homo sapiens) = target: T10, OR4N2 (Homo sapiens) (UniProt Q8NGD1)
T10 sequence (whole entry): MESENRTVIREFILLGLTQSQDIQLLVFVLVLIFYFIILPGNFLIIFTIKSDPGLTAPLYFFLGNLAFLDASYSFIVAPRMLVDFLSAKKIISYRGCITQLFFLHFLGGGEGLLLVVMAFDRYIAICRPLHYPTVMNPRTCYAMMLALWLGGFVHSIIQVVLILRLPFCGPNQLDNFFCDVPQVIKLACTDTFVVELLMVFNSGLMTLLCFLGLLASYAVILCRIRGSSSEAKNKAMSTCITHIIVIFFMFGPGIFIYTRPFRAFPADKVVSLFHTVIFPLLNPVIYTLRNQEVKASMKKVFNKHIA
How it was run: as §1

OR4K1 R304H = system: T11, OR4K1 R304H
T11 sequence (whole entry): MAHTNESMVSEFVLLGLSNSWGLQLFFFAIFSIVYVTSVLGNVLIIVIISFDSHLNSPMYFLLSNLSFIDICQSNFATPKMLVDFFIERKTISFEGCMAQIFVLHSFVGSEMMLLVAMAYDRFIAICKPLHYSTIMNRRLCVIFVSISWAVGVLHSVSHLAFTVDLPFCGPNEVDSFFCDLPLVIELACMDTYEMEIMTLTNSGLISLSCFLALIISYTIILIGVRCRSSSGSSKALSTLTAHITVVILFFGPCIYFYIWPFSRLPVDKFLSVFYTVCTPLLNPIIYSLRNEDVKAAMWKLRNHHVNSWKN
How it was run: as §1

OR4K2 = system: T12, OR4K2
T12 sequence (whole entry): T5 sequence (whole entry) with N307I
How it was run: as §1

OR4KF = system: T13, OR4KF
T13 sequence (whole entry): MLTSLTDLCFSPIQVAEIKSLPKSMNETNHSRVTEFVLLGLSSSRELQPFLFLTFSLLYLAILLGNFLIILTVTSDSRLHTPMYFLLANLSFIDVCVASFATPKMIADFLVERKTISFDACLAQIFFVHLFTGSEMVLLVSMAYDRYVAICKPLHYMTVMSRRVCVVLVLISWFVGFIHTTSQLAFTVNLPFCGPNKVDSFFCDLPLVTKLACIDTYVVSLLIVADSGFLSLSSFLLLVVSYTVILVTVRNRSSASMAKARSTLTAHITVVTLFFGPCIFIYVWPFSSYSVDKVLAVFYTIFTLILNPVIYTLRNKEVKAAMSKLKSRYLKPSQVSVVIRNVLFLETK
How it was run: as §1

OR4KH = system: T14, OR4KH
T14 sequence (whole entry): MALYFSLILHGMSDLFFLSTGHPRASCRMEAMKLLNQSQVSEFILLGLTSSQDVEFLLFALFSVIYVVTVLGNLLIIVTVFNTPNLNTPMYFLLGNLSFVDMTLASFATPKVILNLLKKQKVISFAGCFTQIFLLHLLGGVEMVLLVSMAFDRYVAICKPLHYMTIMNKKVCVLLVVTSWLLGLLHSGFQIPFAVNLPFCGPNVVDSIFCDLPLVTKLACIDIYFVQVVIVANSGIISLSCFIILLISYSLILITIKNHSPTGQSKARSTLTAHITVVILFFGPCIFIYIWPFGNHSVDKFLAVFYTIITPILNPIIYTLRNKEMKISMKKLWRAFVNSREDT
How it was run: as §1

OR4L1 = system: T15, OR4L1
T15 sequence (whole entry): T7 sequence (whole entry) with R52S
How it was run: as §1

OR4M1 H277N V279L L284H = system: T16, OR4M1 H277N V279L L284H
T16 sequence (whole entry): T8 sequence (whole entry) with H277N, V279L, L284H
How it was run: as §1

OR4N2 A57V I76T = system: T17, OR4N2 A57V I76T
T17 sequence (whole entry): T10 sequence (whole entry) with A57V, I76T
How it was run: as §1

OR4N2 R260C F279L R290H = system: T18, OR4N2 R260C F279L R290H
T18 sequence (whole entry): T10 sequence (whole entry) with R260C, F279L, R290H
How it was run: as §1

OR4K3 (Homo sapiens) = OR4K3 (Homo sapiens) (UniProt Q96R72)
OR4K3 (Homo sapiens), sequence (Q96R72 whole entry): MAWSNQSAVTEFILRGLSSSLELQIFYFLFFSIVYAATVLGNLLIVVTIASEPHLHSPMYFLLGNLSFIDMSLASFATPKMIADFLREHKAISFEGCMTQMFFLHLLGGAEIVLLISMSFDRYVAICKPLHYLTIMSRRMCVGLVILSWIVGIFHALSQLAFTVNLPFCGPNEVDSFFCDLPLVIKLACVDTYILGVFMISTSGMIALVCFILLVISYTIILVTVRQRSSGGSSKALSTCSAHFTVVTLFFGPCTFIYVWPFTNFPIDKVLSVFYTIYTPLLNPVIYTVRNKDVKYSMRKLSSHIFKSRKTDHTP
How it was run: as §1

OR4M2B (Homo sapiens) = OR4M2B (Homo sapiens) (UniProt A0A0X1KG70)
OR4M2B (Homo sapiens), sequence (A0A0X1KG70 whole entry): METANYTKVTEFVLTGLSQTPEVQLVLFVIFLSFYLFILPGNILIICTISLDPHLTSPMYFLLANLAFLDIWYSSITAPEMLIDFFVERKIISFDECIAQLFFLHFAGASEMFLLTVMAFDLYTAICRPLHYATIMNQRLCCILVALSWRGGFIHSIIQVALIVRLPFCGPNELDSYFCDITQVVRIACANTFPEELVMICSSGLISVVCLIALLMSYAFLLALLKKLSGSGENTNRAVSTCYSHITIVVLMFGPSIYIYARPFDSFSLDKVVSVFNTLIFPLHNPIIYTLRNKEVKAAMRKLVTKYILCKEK
How it was run: as §1

Measured: odorant receptor agonist call;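 further: active if original authors judged signal statistically different from baseline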

CCCCC(S)C(C)CO (stereo not given)
inactive: OR4K13 (Homo sapiens) | OR4K14 (Homo sapiens) | OR4K15 (Homo sapiens) | OR4K17 (Homo sapiens) | OR4K2 (Homo sapiens) | OR4K5 (Homo sapiens) | OR4L1 (Homo sapiens) | OR4M1 (Homo sapiens) | OR4M2 (Homo sapiens) | OR4N2 (Homo sapiens)

Cc1cnc(C)c(C)n1
not listed: OR4K15 (Homo sapiens) | OR4K17 (Homo sapiens) | OR4K3 (Homo sapiens) | OR4M2B (Homo sapiens)
inactive: all other assays above

CCC(S)C(C)CO (stereo not given)
inactive: OR4K13 (Homo sapiens) | OR4K14 (Homo sapiens) | OR4K15 (Homo sapiens) | OR4K17 (Homo sapiens) | OR4K2 (Homo sapiens) | OR4K5 (Homo sapiens) | OR4L1 (Homo sapiens) | OR4M1 (Homo sapiens) | OR4M2 (Homo sapiens) | OR4N2 (Homo sapiens)

CCCCCC(S)C(C)CO (stereo not given)
inactive: OR4K13 (Homo sapiens) | OR4K14 (Homo sapiens) | OR4K15 (Homo sapiens) | OR4K17 (Homo sapiens) | OR4K2 (Homo sapiens) | OR4K5 (Homo sapiens) | OR4L1 (Homo sapiens) | OR4M1 (Homo sapiens) | OR4M2 (Homo sapiens) | OR4N2 (Homo sapiens)

CCCCCC(=O)C(C)C(C)=O (stereo not given)
inactive: OR4K13 (Homo sapiens) | OR4K14 (Homo sapiens) | OR4K15 (Homo sapiens) | OR4K17 (Homo sapiens) | OR4K2 (Homo sapiens) | OR4K5 (Homo sapiens) | OR4L1 (Homo sapiens) | OR4M1 (Homo sapiens) | OR4M2 (Homo sapiens) | OR4N2 (Homo sapiens)

CCC1OC(=O)C(O)=C1C (stereo not given)
not listed: OR4K15 (Homo sapiens) | OR4K17 (Homo sapiens) | OR4K3 (Homo sapiens) | OR4M2B (Homo sapiens)
inactive: all other assays above

CC1=C(O)C(=O)OC1C (stereo not given)
not listed: OR4K15 (Homo sapiens) | OR4K17 (Homo sapiens) | OR4K3 (Homo sapiens) | OR4M2B (Homo sapiens)
inactive: all other assays above

CC1CCCCCCCCCCCCC(=O)C1 (stereo not given)
not listed: OR4K1 R304H | OR4K2 | OR4KF | OR4KH | OR4L1 | OR4M1 H277N V279L L284H | OR4N2 A57V I76T | OR4N2 R260C F279L R290H
inactive: all other assays above
